Hits are enriched below; roughly 1.5% of the tested compounds scored in any of these assays.
PP1 inh = counter-screen for PP5 inhibitors: inhibitors of human PP1-alpha | purified PP1alpha, OMFP fluorescence | inhibition, % at 6.7 µM | 320,000 tested, 0.9% active;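 active means inhibition above the mean inhibition of all tested compounds plus 3 SD, computed separately for each screening campaign, cut at about 15% in these data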
Target sequence (P62136 whole entry, looked up): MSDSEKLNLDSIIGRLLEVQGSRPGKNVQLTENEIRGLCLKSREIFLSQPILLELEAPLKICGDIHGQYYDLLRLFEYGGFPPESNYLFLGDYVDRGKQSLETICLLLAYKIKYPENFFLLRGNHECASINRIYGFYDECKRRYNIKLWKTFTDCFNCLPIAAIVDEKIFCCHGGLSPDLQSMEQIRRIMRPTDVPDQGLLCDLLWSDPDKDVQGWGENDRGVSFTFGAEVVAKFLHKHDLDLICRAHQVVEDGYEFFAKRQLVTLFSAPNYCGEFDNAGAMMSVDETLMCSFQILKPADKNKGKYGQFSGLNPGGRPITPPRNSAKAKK
PKD1 inh = PKD1 (human) kinase inhibition | inhibition, % (concentration not given with the values) | 200,000 tested, 0.056% active | PKD1 kinase fluorescence polarization assay | Q15139; in the data active means inhibition above about 50%
Hsp70 activator = Hsp70 transcriptional activation, primary screen; HeLa Hsp70 promoter luciferase reporter, luminescence; scaled: vehicle 0, proteasome-inhibitor control 100%; activation, % at 10 µM; 200,000 tested, 0.04% active;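 active means activation above the mean across all tested compounds plus 3 SD, cutoff set per campaign, cut at about 5.5% in these data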;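 further: 100% = MG132 at 30 µM as the positive control and 0% = DMSO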
RBBP9 inhibitor = blocks human serine hydrolase RBBP9; O75884; recombinant RBBP9, FP-Rh probe fluorescence polarization; inhibition, % at 7.94 µM; 220,000 tested, 0.2% active; AID 1515;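 active means inhibition above the campaign mean of all tested compounds plus 3 SD, cut at about 14% in these data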;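 further: plate controls were DMSO wells with RBBP9 for no effect and wells lacking RBBP9 protein for full effect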
Target sequence (O75884 whole entry, looked up): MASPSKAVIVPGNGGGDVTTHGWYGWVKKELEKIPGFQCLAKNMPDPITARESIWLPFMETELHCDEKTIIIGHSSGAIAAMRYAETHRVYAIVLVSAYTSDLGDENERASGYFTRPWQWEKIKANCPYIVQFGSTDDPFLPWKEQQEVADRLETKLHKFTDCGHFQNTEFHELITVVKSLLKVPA
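Measured by – fluorescence polarization · Test system – RBBP9 protein · Input – 2.5 µM RBBP9 dispensing solution, before mixing · Measure – percent inhibition from mP, scaled between DMSO and no-protein wells · Benchmarks – DMSO-treated enzyme wells and wells lacking RBBP9 · Times – preincubation 30 min plus labeling 45 min at 25 °C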
p97 ATPase inh = human p97 ATPase inhibition; P55072; recombinant p97 ATPase, Kinase-Glo ATP luminescence, 3 h; inhibition, % at 8 µM; 220,000 tested, 0.42% active; in the data active means inhibition above about 15%;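 further: 0% = DMSO vehicle and 100% = wells lacking enzyme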
PP5 primary = inhibitors of human protein phosphatase 5 (PP5) | P53041 | purified PP5c, OMFP substrate fluorescence | inhibition, % at 6.7 µM | 320,000 tested, 0.18% active | AID 1987;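 active means inhibition above the campaign's mean inhibition across all tested compounds plus 3 SD, cut at about 9.5% in these data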;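 further: 0% = DMSO only and 100% = 100 µM cantharidin control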
PP5 conf = PP5 (human) inhibition, confirmation. shares compounds with PP5 primary. Purified PP5, fluorogenic phosphatase substrate, fluorescence. inhibition, % at 6.7 µM. 460 tested, 22% active; in the data active means inhibition above about 9.5%
PP1 counter 3x = PP1 phosphatase inhibition, counter-screen for PP5 inhibitors; shares compounds with PP5 primary; inhibition, % at 6.7 µM; AID 2355; PP1 enzyme, fluorescent phosphatase substrate; 460 tested, 4% active; in the data active means inhibition above about 16%
The depositor's hits bear a star.

Cc1ccc2c(Cl)c(C(=O)NCc3cccnc3)sc2c1 was read as PP1 inh 0, PKD1 inh -4, Hsp70 activator 0, RBBP9 inhibitor -7, p97 ATPase inh -4, PP5 primary 11*, PP5 conf -4 and PP1 counter 3x -1.
`CCOC(=O)Cn1c(-c2ccccc2)nc2ccccc2c1=O` gave PP1 inh -4, PKD1 inh 7, Hsp70 activator 0, RBBP9 inhibitor -8, p97 ATPase inh 0, PP5 primary 11*, PP5 conf -2 and PP1 counter 3x -2.
Cn1ccnc1C(=O)c1ccc(Cl)c(S(=O)(=O)N2CCOCC2)c1 was read as PP1 inh -2, RBBP9 inhibitor -4, p97 ATPase inh -3, PP5 primary 10.0*, PP5 conf -3 and PP1 counter 3x -3.
For COC(=O)c1sc2cc(C(F)(F)F)cnc2c1-c1cccnc1 the results were PP1 inh -2, PKD1 inh -12, Hsp70 activator 0, RBBP9 inhibitor -10, p97 ATPase inh 0, PP5 primary 12*, PP5 conf -5 and PP1 counter 3x -3.
Screening Clc1cccc(/C=N/N2CCN(Cc3ccccc3)CC2)c1 returned PP1 inh -1 and PP5 primary -1.
`O=C1CC(N2CCN(c3ccc(Cl)cc3)CC2)C(=O)N1c1ccccc1` (stereo unspecified) gave PP1 inh 0, PP5 primary 10*, PP5 conf -2 and PP1 counter 3x -3.
Screening COc1cc(Br)c(C(=O)c2nccc3cc(OC)c(OC)cc23)cc1OC returned PP1 inh -3, PP5 primary 14*, PP5 conf 43* and PP1 counter 3x 6.
For Clc1cccc(OCCN2CCOCC2)c1 the results were PP1 inh 4, PKD1 inh 3, Hsp70 activator 0, RBBP9 inhibitor -11, p97 ATPase inh 2 and PP5 primary 8.
CCOc1ccc(N(CC(=O)Nc2c(C)cccc2C)S(=O)(=O)c2c(C)[nH]c(=O)[nH]c2=O)cc1 was read as PP1 inh -8, RBBP9 inhibitor -5, p97 ATPase inh 5, PP5 primary 12*, PP5 conf -7 and PP1 counter 3x -6.
Cc1cc(C(=O)NNC(=O)c2ccc(Cl)cc2Cl)c(C)o1 was read as PP1 inh 0 and PP5 primary 1.
Screening CN1CCN(CCC(=O)Nc2ccc(OCc3ccccc3)cc2)CC1 returned PP1 inh -1, PKD1 inh -10, Hsp70 activator 1, RBBP9 inhibitor -6, p97 ATPase inh 1 and PP5 primary 0.
Screening O=C1CN(c2nc(-c3cccnc3)nc3scc(-c4ccccc4)c23)CCN1 returned PP1 inh 0, PKD1 inh -1, Hsp70 activator 0, RBBP9 inhibitor -10, p97 ATPase inh 0, PP5 primary 10*, PP5 conf -1 and PP1 counter 3x 1.
COc1ccc(C(=O)NC2CCN(S(=O)(=O)c3ccccc3F)CC2)cc1 was read as PP1 inh 0 and PP5 primary -1.
`COC(=O)C1=C(CSc2nccn2C)NC(=O)NC1c1cc(C)ccc1C` (stereo unspecified) gave PP1 inh -4, PKD1 inh 1, Hsp70 activator 0, RBBP9 inhibitor -8, p97 ATPase inh -5, PP5 primary 9.9*, PP5 conf -4 and PP1 counter 3x -4.
Screening Cc1cc(C(=O)N2CCc3ccccc32)c2ccccc2n1 returned PP1 inh 0, PKD1 inh 0, Hsp70 activator 0, RBBP9 inhibitor -2, p97 ATPase inh 4, PP5 primary 9.8*, PP5 conf -4 and PP1 counter 3x -2.
CN1C(=O)C(=O)/C(=C(/O)c2ccc(Br)cc2)C1c1ccc(F)cc1 (stereo unspecified) was read as PP1 inh 2 and PP5 primary -1.
Screening COC(=O)C1=C(CSc2nncn2C)NC(=O)NC1c1cc(C)ccc1C (stereo unspecified) returned PP1 inh 1, PKD1 inh -8, Hsp70 activator 0, RBBP9 inhibitor -8, p97 ATPase inh 5 and PP5 primary 2.
`O=[N+]([O-])c1ccc(O)c(-c2nn[nH]n2)c1` gave PP1 inh 1, PKD1 inh -4, Hsp70 activator 0, RBBP9 inhibitor 8, p97 ATPase inh -5, PP5 primary 30*, PP5 conf 18* and PP1 counter 3x -5.
Screening COc1ccc(COC(=O)C2CC(=O)N(Cc3ccccc3)C2)cc1 (stereo unspecified) returned PP1 inh -2 and PP5 primary -2.
Screening COC(=O)c1sc(N)c(C(=O)OC)c1COC(=O)c1c(C)noc1C returned PP1 inh 3, PKD1 inh -15, Hsp70 activator 0, RBBP9 inhibitor -7, p97 ATPase inh 4, PP5 primary 10*, PP5 conf -3 and PP1 counter 3x -4.
Screening Oc1ccccc1N=Nc1ccccc1O returned PKD1 inh 1, Hsp70 activator 0, RBBP9 inhibitor -4 and p97 ATPase inh 9.
Cc1cc(C)n(-c2ccc([N+](=O)[O-])cc2-c2nn[nH]n2)n1 was read as PP1 inh 1, PKD1 inh -12, Hsp70 activator 0, RBBP9 inhibitor -6, p97 ATPase inh 5 and PP5 primary 0.
For Cc1ccc(/C(O)=C2\C(=O)C(=O)N(C)C2c2ccc(Br)cc2)cc1 (stereo unspecified) the results were PP1 inh 6, PP5 primary 10*, PP5 conf -7 and PP1 counter 3x -2.
COC(=O)c1c(C)oc2ccc(OC(=O)c3cccs3)cc12 was read as PP1 inh 1, PKD1 inh 1, Hsp70 activator 0, RBBP9 inhibitor -9, p97 ATPase inh -1 and PP5 primary 1.
Screening COc1ccc(C(=O)Nc2ccc(S(=O)(=O)Nc3nccc(C)n3)cc2)cc1 returned PP1 inh -3 and PP5 primary 0.
`CCN=C(NCC)SC1CC(=O)N(CCc2ccccc2)C1=O` (stereo unspecified) gave PP1 inh -3 and PP5 primary 0.
`CC1=NN(c2ccccc2)C(=O)/C1=C\C=C1\N(C)c2ccccc2C1(C)C` gave PP1 inh 7, PKD1 inh -3, Hsp70 activator -1, RBBP9 inhibitor -5, p97 ATPase inh -2 and PP5 primary 8.

From PubChem
